This is an account of results in ChEMBL document CHEMBL4190374, “Structure-Function Evaluation of Imidazopyridine Derivatives Selective for δ-Subunit-Containing γ-Aminobutyric Acid Type A (GABAA) Receptors” (J Med Chem, 2018).

The structures appear in SMILES notation. The source made the active and inactive calls. No cut-off for these calls is given here.

The target of assay [1] is Gamma-aminobutyric acid receptor subunit alpha-4/beta-3/delta (Rattus norvegicus, UniProt P18506+P28471+P63079). The assay can be described thus: Displacement of [3H]EBOB from rat GABA-A receptor alpha4beta3delta expressed in HEK293 cell membranes after 90 mins by liquid scintillation counting analysis. In a few lines:
(§1)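 Crude membranes from HEK 293 cells transiently Ca-phosphate-transfected with rat subunit cDNAs, harvested at 48 h. Membranes (150-200 µg protein) incubated with 3 nM [3H]EBOB in 50 mM Tris/citrate pH 7.3 plus 0.2 M NaCl. Compound up to 10 µM, final DMSO 0.1%, no GABA, 90 min at 21 °C. Bound radioligand collected by GF/C filtration and counted by scintillation.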
A general note: Loss of bound radioactivity is the signal in a displacement assay; it reports binding, not function.

In assay [2] the target is Gamma-aminobutyric acid receptor subunit alpha-1/beta-3/gamma-2 (Rattus norvegicus) (UniProt P18508+P62813+P63079). In words: Modulation of rat […] GABA-A receptor alpha1beta3gamma2 expressed in HEK293 cells up to 10 uM in presence of GABA by patch-clamp assay relative to control. It is filed as cell-based. In a few lines:
(§2)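 Rat GABA-A subunits were transiently co-transfected with eGFP into HEK293 cells on coverslips. Fluorescent cells were recorded by whole-cell patch clamp 48 h later; bath pH 7.4, KCl/KOH pipette pH 7.2. Compound was applied at increasing concentrations up to 10 µM with the receptor-specific GABA EC20. Peak currents were fitted logistically for EC50, Hill and % modulation, as mean ± S.E.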
On the technique in general: The patch-clamp technique gives a direct electrical read-out from membranes.

Assay [3] has as its target Gamma-aminobutyric acid receptor subunit alpha-6/beta-2/delta (Rattus norvegicus, UniProt P18506+P30191+P63138). The assay can be described thus: Displacement of [3H]EBOB from rat GABA-A receptor alpha6beta2delta expressed in HEK293 cell membranes after 90 mins by liquid scintillation counting analysis. A digest of the protocol:
as §1

The target of assay [4] is Gamma-aminobutyric acid receptor subunit alpha-6/beta-3/delta (Rattus norvegicus, UniProt P18506+P30191+P63079). In words: Displacement of [3H]EBOB from rat GABA-A receptor alpha6beta3delta expressed in HEK293 cell membranes after 90 mins by liquid scintillation counting analysis. A digest of the protocol:
as §1

For assay [5], the target named is Gamma-aminobutyric acid receptor subunit alpha-4/beta-3/gamma-2 (Rattus norvegicus) (UniProt P18508+P28471+P63079). In words: Modulation of rat eGFP-fused GABA-A receptor alpha4beta3gamma2 expressed in HEK293 cells at <=1 uM in presence of GABA by patch-clamp assay relative to control. It is filed as cell-based.
The target of assay [6] is Gamma-aminobutyric acid receptor subunit alpha-1/beta-3/delta (Rattus norvegicus) (UniProt P18506+P62813+P63079). The assay can be described thus: Agonist activity at rat […] GABA-A receptor alpha1beta3delta expressed in HEK293 cells assessed as ratio of I0 to GABA Imax at 10 uM in absence of GABA by patch-clamp assay. It is filed as cell-based. A digest of the protocol: (§3)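 Whole-cell patch clamp on single fluorescent HEK 293 cells 48 h after transient co-transfection with rat subunit cDNAs plus eGFP. Extracellular solution 135 mM NaCl, 5.3 mM KCl, 2 mM CaCl2, 2 mM MgSO4, 10 mM HEPES pH 7.4, perfused 3 mL/min. Compound at 10 µM without GABA. Current expressed relative to 1 mM GABA at the same receptor (I0/Imax GABA), mean ± S.D. of n experiments.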

Assay [7] is filed under the species Rattus norvegicus. The assay can be described thus: Selectivity ratio of IC50 for rat GABA-A receptor alpha4beta3gamma2 expressed in HEK293 cells to IC50 for rat GABA-A receptor alpha4beta3delta expressed in HEK293 cells. It is filed as cell-based.
The target of assay [8] is Gamma-aminobutyric acid receptor subunit alpha-1/beta-3/delta (Rattus norvegicus, UniProt P18506+P62813+P63079). In words: Modulation of rat […] GABA-A receptor alpha1beta3delta expressed in HEK293 cells in presence of GABA by patch-clamp assay. It is filed as cell-based. A digest of the protocol:
as §2

The target in assay [9] is T1, Gamma-aminobutyric acid receptor subunit alpha-6/beta-3 (Rattus norvegicus) (UniProt P30191+P63079). In words: Displacement of [3H]EBOB from rat GABA-A receptor alpha6beta3 expressed in HEK293 cell membranes up to 10 uM after 90 mins by liquid scintillation counting analysis relative to control. A digest of the protocol:
as §1

The species named for assay [10] is Rattus norvegicus. In words: Selectivity ratio of IC50 for rat GABA-A receptor alpha6beta2 expressed in HEK293 cells to IC50 for rat GABA-A receptor alpha6beta2delta expressed in HEK293 cells. In kind it is cell-based.
Assay [11] addresses T2, Gamma-aminobutyric acid receptor subunit alpha-6/beta-3/delta (Rattus norvegicus) (UniProt P18506+P30191+P63079). The assay can be described thus: Displacement of [3H]EBOB from rat GABA-A receptor alpha6beta3delta expressed in HEK293 cell membranes up to 10 uM after 90 mins by liquid scintillation counting analysis relative to control. A digest of the protocol: as §1
In assay [12] the target is T3, Gamma-aminobutyric acid receptor subunit alpha-4/beta-3/delta (Rattus norvegicus) (UniProt P18506+P28471+P63079). In words: Displacement of [3H]EBOB from rat GABA-A receptor alpha4beta3delta expressed in HEK293 cell membranes up to 10 uM after 90 mins by liquid scintillation counting analysis relative to control. A digest of the protocol:
as §1

In assay [13] the target is T2, Gamma-aminobutyric acid receptor subunit alpha-6/beta-3/delta (Rattus norvegicus). The assay can be described thus: Agonist activity at rat […] GABA-A receptor alpha6beta3delta expressed in HEK293 cells assessed as ratio of I0 to GABA Imax at 10 uM in absence of GABA by patch-clamp assay. In kind it is cell-based. In a few lines: as §3
The species named for assay [14] is Rattus norvegicus. The assay can be described thus: Selectivity ratio of IC50 for rat GABA-A receptor alpha6beta3delta expressed in HEK293 cells to IC50 for rat GABA-A receptor alpha6beta2delta expressed in HEK293 cells. It is filed as cell-based.
Assay [15] has as its target T1, Gamma-aminobutyric acid receptor subunit alpha-6/beta-3 (Rattus norvegicus). In words: Modulation of rat […] GABA-A receptor alpha6beta3 expressed in HEK293 cells up to 10 uM in presence of GABA by patch-clamp assay relative to control. In kind it is cell-based. In a few lines:
as §2

For assay [16], the target named is T4, Gamma-aminobutyric acid receptor subunit alpha-6/beta-3/gamma-2 (Rattus norvegicus) (UniProt P18508+P30191+P63079). In words: Displacement of [3H]EBOB from rat GABA-A receptor alpha6beta3gamma2 expressed in HEK293 cell membranes up to 10 uM after 90 mins by liquid scintillation counting analysis relative to control. A digest of the protocol:
as §1

The species named for assay [17] is Rattus norvegicus. In words: Selectivity ratio of IC50 for rat GABA-A receptor alpha4beta3 expressed in HEK293 cells to IC50 for rat GABA-A receptor alpha4beta3delta expressed in HEK293 cells. In kind it is cell-based.
The target of assay [18] is T4, Gamma-aminobutyric acid receptor subunit alpha-6/beta-3/gamma-2 (Rattus norvegicus). In words: Modulation of rat […] GABA-A receptor alpha6beta3gamma2 expressed in HEK293 cells up to 10 uM in presence of GABA by patch-clamp assay relative to control. In kind it is cell-based. A digest of the protocol:
as §2

For assay [19], the target named is T3, Gamma-aminobutyric acid receptor subunit alpha-4/beta-3/delta (Rattus norvegicus). In words: Agonist activity at rat […] GABA-A receptor alpha4beta3delta expressed in HEK293 cells assessed as ratio of I0 to GABA Imax at 10 uM in absence of GABA by patch-clamp assay. In kind it is cell-based. A digest of the protocol:
as §3

Assay [20] has as its target Gamma-aminobutyric acid receptor subunit alpha-4/beta-3 (Rattus norvegicus) (UniProt P28471+P63079). In words: Agonist activity at rat […] GABA-A receptor alpha4beta3 expressed in HEK293 cells assessed as ratio of I0 to GABA Imax at 10 uM in absence of GABA by patch-clamp assay. In kind it is cell-based. In a few lines:
as §3

Gamma-aminobutyric acid receptor subunit alpha-6/beta-2/delta, sequence (P18506 whole entry): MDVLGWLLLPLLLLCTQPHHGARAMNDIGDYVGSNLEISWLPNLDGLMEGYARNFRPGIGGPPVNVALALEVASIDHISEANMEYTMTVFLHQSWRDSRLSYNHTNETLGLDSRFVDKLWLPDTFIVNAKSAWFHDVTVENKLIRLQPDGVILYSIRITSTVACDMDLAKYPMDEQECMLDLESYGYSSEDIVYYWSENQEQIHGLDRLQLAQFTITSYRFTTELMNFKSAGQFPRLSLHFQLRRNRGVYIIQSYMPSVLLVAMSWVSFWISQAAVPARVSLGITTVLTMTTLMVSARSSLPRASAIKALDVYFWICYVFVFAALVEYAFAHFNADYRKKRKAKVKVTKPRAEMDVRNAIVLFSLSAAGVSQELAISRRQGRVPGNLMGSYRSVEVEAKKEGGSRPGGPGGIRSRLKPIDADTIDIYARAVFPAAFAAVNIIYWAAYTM
Gamma-aminobutyric acid receptor subunit alpha-6/beta-2/delta, sequence (P30191 whole entry): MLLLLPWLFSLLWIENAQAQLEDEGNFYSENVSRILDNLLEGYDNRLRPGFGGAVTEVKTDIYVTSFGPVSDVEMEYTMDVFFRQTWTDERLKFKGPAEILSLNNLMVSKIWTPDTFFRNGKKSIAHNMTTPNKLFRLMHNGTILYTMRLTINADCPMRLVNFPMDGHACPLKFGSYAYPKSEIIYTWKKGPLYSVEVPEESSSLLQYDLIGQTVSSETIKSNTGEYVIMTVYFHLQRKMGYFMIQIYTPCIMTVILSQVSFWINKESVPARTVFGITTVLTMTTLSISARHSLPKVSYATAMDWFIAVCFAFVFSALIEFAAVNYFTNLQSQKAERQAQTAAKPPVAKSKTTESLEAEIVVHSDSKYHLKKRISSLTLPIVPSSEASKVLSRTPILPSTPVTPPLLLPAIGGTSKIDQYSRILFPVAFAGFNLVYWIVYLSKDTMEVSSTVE
Gamma-aminobutyric acid receptor subunit alpha-6/beta-2/delta, sequence (P63138 whole entry): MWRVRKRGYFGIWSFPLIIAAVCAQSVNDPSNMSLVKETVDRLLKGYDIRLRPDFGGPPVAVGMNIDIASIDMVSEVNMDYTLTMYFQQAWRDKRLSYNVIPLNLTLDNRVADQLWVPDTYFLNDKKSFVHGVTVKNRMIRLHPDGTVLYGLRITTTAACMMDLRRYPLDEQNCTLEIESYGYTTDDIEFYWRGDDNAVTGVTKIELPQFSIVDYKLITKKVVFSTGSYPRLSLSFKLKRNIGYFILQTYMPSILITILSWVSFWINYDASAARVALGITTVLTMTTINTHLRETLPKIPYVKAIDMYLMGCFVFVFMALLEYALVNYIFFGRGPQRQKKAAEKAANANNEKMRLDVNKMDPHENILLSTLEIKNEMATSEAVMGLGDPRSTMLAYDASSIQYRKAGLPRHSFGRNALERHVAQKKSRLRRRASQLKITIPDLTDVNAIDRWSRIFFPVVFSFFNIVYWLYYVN
Gamma-aminobutyric acid receptor subunit alpha-4/beta-3/delta, sequence (P18506 whole entry): as the sequence (P18506 whole entry) above
Gamma-aminobutyric acid receptor subunit alpha-4/beta-3/delta, sequence (P28471 whole entry): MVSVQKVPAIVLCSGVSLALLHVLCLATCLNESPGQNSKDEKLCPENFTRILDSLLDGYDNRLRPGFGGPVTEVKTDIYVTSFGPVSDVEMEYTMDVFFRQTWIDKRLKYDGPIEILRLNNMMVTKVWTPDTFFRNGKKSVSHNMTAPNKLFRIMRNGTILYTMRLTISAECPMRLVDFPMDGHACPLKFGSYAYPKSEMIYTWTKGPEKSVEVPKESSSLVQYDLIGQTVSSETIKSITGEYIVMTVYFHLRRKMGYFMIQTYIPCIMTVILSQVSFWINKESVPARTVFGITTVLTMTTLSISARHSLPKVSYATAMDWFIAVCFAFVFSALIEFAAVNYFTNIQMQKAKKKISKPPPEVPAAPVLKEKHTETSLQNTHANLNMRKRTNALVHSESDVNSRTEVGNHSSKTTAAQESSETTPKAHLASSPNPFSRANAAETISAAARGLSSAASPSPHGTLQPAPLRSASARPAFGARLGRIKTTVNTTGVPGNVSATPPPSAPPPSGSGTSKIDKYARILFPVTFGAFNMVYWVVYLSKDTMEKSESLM
Gamma-aminobutyric acid receptor subunit alpha-4/beta-3/delta, sequence (P63079 whole entry): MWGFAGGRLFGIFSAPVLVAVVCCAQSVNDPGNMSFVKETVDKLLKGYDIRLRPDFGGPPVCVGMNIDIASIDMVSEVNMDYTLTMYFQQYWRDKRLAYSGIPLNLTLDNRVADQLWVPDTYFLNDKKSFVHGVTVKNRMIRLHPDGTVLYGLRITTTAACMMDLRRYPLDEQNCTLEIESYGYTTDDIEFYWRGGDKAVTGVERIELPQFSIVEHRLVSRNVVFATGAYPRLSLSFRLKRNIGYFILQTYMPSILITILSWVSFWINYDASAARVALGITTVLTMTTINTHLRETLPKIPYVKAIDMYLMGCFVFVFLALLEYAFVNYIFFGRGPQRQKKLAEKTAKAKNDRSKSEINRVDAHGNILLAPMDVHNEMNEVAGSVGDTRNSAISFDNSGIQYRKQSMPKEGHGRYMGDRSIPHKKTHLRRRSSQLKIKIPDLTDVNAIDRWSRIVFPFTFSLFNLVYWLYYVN
Gamma-aminobutyric acid receptor subunit alpha-1/beta-3/delta, sequence (P18506 whole entry): as the sequence (P18506 whole entry) above
Gamma-aminobutyric acid receptor subunit alpha-1/beta-3/delta, sequence (P62813 whole entry): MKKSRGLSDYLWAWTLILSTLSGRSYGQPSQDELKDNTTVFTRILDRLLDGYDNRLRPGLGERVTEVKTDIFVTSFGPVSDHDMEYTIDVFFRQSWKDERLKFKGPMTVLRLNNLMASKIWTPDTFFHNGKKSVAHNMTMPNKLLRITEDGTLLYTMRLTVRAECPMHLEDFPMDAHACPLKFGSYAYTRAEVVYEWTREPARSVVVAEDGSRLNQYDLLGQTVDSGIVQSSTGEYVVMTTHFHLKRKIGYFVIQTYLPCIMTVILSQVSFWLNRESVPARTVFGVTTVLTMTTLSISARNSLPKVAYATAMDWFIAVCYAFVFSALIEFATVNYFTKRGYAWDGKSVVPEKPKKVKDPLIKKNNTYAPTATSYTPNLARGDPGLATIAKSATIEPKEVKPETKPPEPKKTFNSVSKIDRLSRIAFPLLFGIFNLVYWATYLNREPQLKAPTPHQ
Gamma-aminobutyric acid receptor subunit alpha-1/beta-3/delta, sequence (P63079 whole entry): as the sequence (P63079 whole entry) above
Gamma-aminobutyric acid receptor subunit alpha-6/beta-3/delta, sequence (P18506 whole entry): as the sequence (P18506 whole entry) above
Gamma-aminobutyric acid receptor subunit alpha-6/beta-3/delta, sequence (P30191 whole entry): as the sequence (P30191 whole entry) above
Gamma-aminobutyric acid receptor subunit alpha-6/beta-3/delta, sequence (P63079 whole entry): as the sequence (P63079 whole entry) above

A word on the IC50: it is the concentration that gives 50% inhibition. A high value points to weaker potency in that assay. As a reminder, the EC50 is the concentration needed to bring the measured effect to its halfway point. As for `O=C(Nc1c(-c2cccs2)nc2c(Br)cc(Br)cn12)c1ccc(Cl)cc1`, the IC50 in assay [1] was 510 nM; in assay [3] it was 150 nM; in [4] it was 310 nM. For the same compound, the values for the Activity in [2], in assay [15] and in [18] were 139%, 1140% and 157%, respectively. In assay [5], the result was inactive. Besides, the Ratio was 0.323 in assay [6], 1.04 in assay [13], 1.61 in assay [19] and 0.124 in assay [20]. In addition, the Ratio IC50 in the assay filed under Rattus norvegicus [7] amounted to 7; in the assay filed under Rattus norvegicus [10], 4; in the assay filed under Rattus norvegicus [14], 2; in the assay listed under Rattus norvegicus [17], 4. In addition, in [8], the EC50 was 100 nM. In addition, the Imax is 90% in assay [9], 84% in assay [11], 61% in assay [12] and 94% in assay [16].
